Reference: ChEMBL document CHEMBL4715736, “Identification of anticancer agents based on the thieno[2,3-b]pyridine and 1H-pyrazole molecular scaffolds” (2016)

What was measured:
Format in all cases: functional
Conditions in all cases: read-out: Activity
HCT-15 = test: Growth inhibition of human HCT-15 cells assessed as cell growth at 10 uM incubated for 48 hrs by sulforhodamine B assay relative to control
Summary of the method: (§1)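 Submitted to the NCI Developmental Therapeutics Program for the NCI60 human tumour cell line panel. First screen at a single 10 µM concentration. Read-out is growth relative to untreated control cells set at 100%.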

SK-MEL-2 = test: Growth inhibition of human SK-MEL-2 cells assessed as cell growth at 10 uM incubated for 48 hrs by sulforhodamine B assay relative to control
Summary of the method: (§2)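 Run by the NCI Developmental Therapeutics Program as part of its 60-line human tumour panel. Each compound tested at a single 10 µM dose. Growth expressed as % relative to untreated control cells (100%).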

SW-620 = test: Growth inhibition of human SW-620 cells assessed as cell growth at 10 uM incubated for 48 hrs by sulforhodamine B assay relative to control; summary of the method: as §2
786-0 = test: Growth inhibition of human 786-0 cells assessed as cell growth at 10 uM incubated for 48 hrs by sulforhodamine B assay relative to control
Summary of the method: (§3)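 NCI Developmental Therapeutics Program NCI60 panel. Compounds that were active in the 10 µM one-dose screen went on to dose–response testing. Growth at each concentration is expressed relative to untreated control (100%). GI50 (concentration giving 50% of maximal inhibition of proliferation) and TGI (concentration giving total growth inhibition) were derived from the curves.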

SK-OV-3 = test: Growth inhibition of human SK-OV-3 cells assessed as cell growth at 10 uM incubated for 48 hrs by sulforhodamine B assay relative to control; summary of the method: as §2
MDA-MB-435 = test: Growth inhibition of human MDA-MB-435 cells assessed as cell growth at 10 uM incubated for 48 hrs by sulforhodamine B assay relative to control; summary of the method: as §1
HL-60(TB) = test: Growth inhibition of human HL-60(TB) cells assessed as cell growth at 10 uM incubated for 48 hrs by sulforhodamine B assay relative to control
Summary of the method: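 Screened by the NCI Developmental Therapeutics Program on its panel of 60 human tumour cell lines. Compounds were first tested at a single 10 µM dose, and compounds active there went to dose-response curves. Growth is expressed relative to untreated control (100%). GI50 (50% of maximal proliferation inhibition) and TGI (total growth inhibition) were derived from the dose-response data.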

UO-31 = test: Growth inhibition of human UO-31 cells assessed as cell growth at 10 uM incubated for 48 hrs by sulforhodamine B assay relative to control; summary of the method: as §2
MDA-MB-231 = test: Growth inhibition of human MDA-MB-231 cells assessed as cell growth at 10 uM incubated for 48 hrs by sulforhodamine B assay relative to control; summary of the method: as §1
TK-10 = test: Growth inhibition of human TK-10 cells assessed as cell growth at 10 uM incubated for 48 hrs by sulforhodamine B assay relative to control; summary of the method: as §2
BT-549 = test: Growth inhibition of human BT-549 cells assessed as cell growth at 10 uM incubated for 48 hrs by sulforhodamine B assay relative to control
Summary of the method: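 NCI Developmental Therapeutics Program NCI60 human tumour cell line panel, one-dose primary screen with every compound at 10 µM. Growth is expressed as % of untreated control cells (100%).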

MOLT-4 = test: Growth inhibition of human MOLT-4 cells assessed as cell growth at 10 uM incubated for 48 hrs by sulforhodamine B assay relative to control; summary of the method: as §1
NCI-H226 = test: Growth inhibition of human NCI-H226 cells assessed as cell growth at 10 uM incubated for 48 hrs by sulforhodamine B assay relative to control; summary of the method: as §1
Hs-578T = test: Growth inhibition of human Hs-578T cells assessed as cell growth at 10 uM incubated for 48 hrs by sulforhodamine B assay relative to control; summary of the method: as §1
NCI/ADR-RES = test: Growth inhibition of human NCI/ADR-RES cells assessed as cell growth at 10 uM incubated for 48 hrs by sulforhodamine B assay relative to control; summary of the method: as §1
SNB-75 = test: Growth inhibition of human SNB-75 cells assessed as cell growth at 10 uM incubated for 48 hrs by sulforhodamine B assay relative to control; summary of the method: as §2
PC-3 = test: Growth inhibition of human PC-3 cells assessed as cell growth at 10 uM incubated for 48 hrs by sulforhodamine B assay relative to control; summary of the method: as §2
NCI-H522 = test: Growth inhibition of human NCI-H522 cells assessed as cell growth at 10 uM incubated for 48 hrs by sulforhodamine B assay relative to control; summary of the method: as §1
A498 = test: Growth inhibition of human A498 cells assessed as cell growth at 10 uM incubated for 48 hrs by sulforhodamine B assay relative to control; summary of the method: as §3
SF-268 = test: Growth inhibition of human SF-268 cells assessed as cell growth at 10 uM incubated for 48 hrs by sulforhodamine B assay relative to control; summary of the method: as §2
SR = test: Growth inhibition of human SR cells assessed as cell growth at 10 uM incubated for 48 hrs by sulforhodamine B assay relative to control; summary of the method: as §2
K562 = test: Growth inhibition of human K562 cells assessed as cell growth at 10 uM incubated for 48 hrs by sulforhodamine B assay relative to control; summary of the method: as §1
HT-29 = test: Growth inhibition of human HT-29 cells assessed as cell growth at 10 uM incubated for 48 hrs by sulforhodamine B assay relative to control; summary of the method: as §1
CAKI-1 = test: Growth inhibition of human CAKI-1 cells assessed as cell growth at 10 uM incubated for 48 hrs by sulforhodamine B assay relative to control; summary of the method: as §3

CC(C)N1CCc2nc3sc(C(=O)Nc4ccccc4)c(N)c3cc2C1
growth at 10 µM (HCT-15): 101%
growth at 10 µM (SK-MEL-2): 114%
growth at 10 µM (SW-620): 96.4%
growth at 10 µM (786-0): 108%
growth at 10 µM (SK-OV-3): 113%
growth at 10 µM (MDA-MB-435): 94%
growth at 10 µM (HL-60(TB)): 98.4%
growth at 10 µM (UO-31): 87.8%
growth at 10 µM (MDA-MB-231): 95.2%
growth at 10 µM (TK-10): 127%
growth at 10 µM (BT-549): 106%
growth at 10 µM (MOLT-4): 106%
growth at 10 µM (NCI-H226): 94.8%
growth at 10 µM (Hs-578T): 100%
growth at 10 µM (NCI/ADR-RES): 100%
growth at 10 µM (SNB-75): 69.1%
growth at 10 µM (PC-3): 81.9%
growth at 10 µM (NCI-H522): 104%
growth at 10 µM (A498): 67.5%
growth at 10 µM (SF-268): 113%
growth at 10 µM (SR): 86.6%
growth at 10 µM (K562): 97.8%
growth at 10 µM (HT-29): 103%

O=S(=O)(c1ccc(Br)cc1)n1ccc(-c2ccc(OCCCF)cc2)n1
growth at 10 µM (HCT-15): 86.4%
growth at 10 µM (SK-MEL-2): 96.4%
growth at 10 µM (SW-620): 107%
growth at 10 µM (786-0): 85.3%
growth at 10 µM (SK-OV-3): 106%
growth at 10 µM (MDA-MB-435): 98.2%
growth at 10 µM (HL-60(TB)): 95.7%
growth at 10 µM (UO-31): 69.1%
growth at 10 µM (MDA-MB-231): 101%
growth at 10 µM (TK-10): 70.8%
growth at 10 µM (BT-549): 110%
growth at 10 µM (MOLT-4): 75.8%
growth at 10 µM (NCI-H226): 80.6%
growth at 10 µM (Hs-578T): 115%
growth at 10 µM (CAKI-1): 79.3%
growth at 10 µM (NCI/ADR-RES): 78.9%
growth at 10 µM (SNB-75): 84.5%
growth at 10 µM (PC-3): 79.5%
growth at 10 µM (NCI-H522): 79.4%
growth at 10 µM (A498): 91.1%
growth at 10 µM (SF-268): 98.5%
growth at 10 µM (SR): 75.2%
growth at 10 µM (K562): 55.6%
growth at 10 µM (HT-29): 89.4%

O=S(=O)(c1ccccc1)n1ccc(-c2ccc3c(c2)CCO3)n1
growth at 10 µM (HCT-15): 92.8%
growth at 10 µM (SK-MEL-2): 86.5%
growth at 10 µM (SW-620): 93.7%
growth at 10 µM (786-0): 90.3%
growth at 10 µM (SK-OV-3): 104%
growth at 10 µM (MDA-MB-435): 104%
growth at 10 µM (HL-60(TB)): 109%
growth at 10 µM (UO-31): 51%
growth at 10 µM (MDA-MB-231): 82.9%
growth at 10 µM (TK-10): 76.2%
growth at 10 µM (BT-549): 96%
growth at 10 µM (MOLT-4): 85.6%
growth at 10 µM (NCI-H226): 64.6%
growth at 10 µM (Hs-578T): 102%
growth at 10 µM (CAKI-1): 75.3%
growth at 10 µM (NCI/ADR-RES): 76%
growth at 10 µM (SNB-75): 76.2%
growth at 10 µM (PC-3): 84.2%
growth at 10 µM (NCI-H522): 61.7%
growth at 10 µM (A498): 71.2%
growth at 10 µM (SF-268): 92.8%
growth at 10 µM (SR): 73.3%
growth at 10 µM (K562): 56%
growth at 10 µM (HT-29): 92.8%

Nc1c(C(=O)N(c2ccccc2)c2ccccc2)sc2nc3c(cc12)C(=O)CCC3
growth at 10 µM (HCT-15): 89.5%
growth at 10 µM (SK-MEL-2): 117%
growth at 10 µM (SW-620): 89.3%
growth at 10 µM (786-0): 104%
growth at 10 µM (SK-OV-3): 108%
growth at 10 µM (MDA-MB-435): 110%
growth at 10 µM (HL-60(TB)): 105%
growth at 10 µM (UO-31): 87%
growth at 10 µM (MDA-MB-231): 85.9%
growth at 10 µM (TK-10): 113%
growth at 10 µM (BT-549): 55.4%
growth at 10 µM (MOLT-4): 102%
growth at 10 µM (NCI-H226): 104%
growth at 10 µM (Hs-578T): 92.3%
growth at 10 µM (NCI/ADR-RES): 101%
growth at 10 µM (SNB-75): 108%
growth at 10 µM (PC-3): 103%
growth at 10 µM (NCI-H522): 103%
growth at 10 µM (A498): 76.3%
growth at 10 µM (SF-268): 99.8%
growth at 10 µM (SR): 55.6%
growth at 10 µM (K562): 113%
growth at 10 µM (HT-29): 84.5%

CC(=O)c1ccc2c(N)c(C(=O)Nc3ccccc3)sc2n1
growth at 10 µM (HCT-15): 96.7%
growth at 10 µM (SK-MEL-2): 107%
growth at 10 µM (SW-620): 99.4%
growth at 10 µM (786-0): 97.9%
growth at 10 µM (SK-OV-3): 106%
growth at 10 µM (MDA-MB-435): 106%
growth at 10 µM (HL-60(TB)): 108%
growth at 10 µM (UO-31): 103%
growth at 10 µM (MDA-MB-231): 112%
growth at 10 µM (TK-10): 108%
growth at 10 µM (BT-549): 108%
growth at 10 µM (MOLT-4): 107%
growth at 10 µM (NCI-H226): 93.4%
growth at 10 µM (Hs-578T): 106%
growth at 10 µM (NCI/ADR-RES): 103%
growth at 10 µM (SNB-75): 99.5%
growth at 10 µM (PC-3): 97.4%
growth at 10 µM (NCI-H522): 103%
growth at 10 µM (A498): 70.3%
growth at 10 µM (SF-268): 112%
growth at 10 µM (SR): 86.5%
growth at 10 µM (K562): 95%
growth at 10 µM (HT-29): 97.2%
